Experimental data as given in ChEMBL document CHEMBL4393724, “Betulin-1,4-quinone hybrids: Synthesis, anticancer activity and molecular docking study with NQO1 enzyme” (Eur J Med Chem, 2019).
Active and inactive are the calls of the source. The rule behind the calls is not given here.

Tests used:
[1] = target: NAD(P)H dehydrogenase [quinone] 1 (Homo sapiens) (UniProt P15559); assay: Inhibition of NQO1 in human A549 cells assessed as decrease in of histone H3 expression at 0.5 times of IC50 incubated for 24 hrs by RT-PCR; format: cell-based
Procedure, shortened: (§1)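 Cultured cells were exposed for 24 h to compound at half its IC50. Transcription of H3, TP53, CDKN1A, BAX and BCL-2 was quantified by real-time RT-qPCR with SYBR Green as mRNA copy numbers and compared with untreated control. The BAX/BCL-2 ratio was calculated from the mRNA copies.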

[2] = tested on: C32; assay: Induction of apoptosis in human C32 cells assessed as increase in BAX/Bcl2 expression at 0.5 times of IC50 incubated for 24 hrs by RT-PCR relative to control; format: functional; procedure, shortened: as §1
[3] = target: NAD(P)H dehydrogenase [quinone] 1 (Homo sapiens) (UniProt P15559); assay: Inhibition of NQO1 in human MCF7 cells assessed as increase in CDKN1A expression at 0.5 times of IC50 incubated for 24 hrs by RT-PCR; format: cell-based; procedure, shortened: as §1
[4] = tested on: A549; assay: Antiproliferative activity against human A549 cells assessed as reduction in cell viability incubated for 72 hrs by WST1 assay; format: functional, cell-based; details: Homo sapiens, A549, 72 h; read-out: IC50
Procedure, shortened: (§2)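 Cells held at 37 °C under 5% CO2 and seeded at 5 × 10^4 cells/well in DMEM with 10% FCS plus streptomycin and penicillin. Compounds were dissolved in DMSO and exposed for 72 h. WST-1 formazan was read at 450 nm. IC50 was derived from the mean ± SD of at least three independent experiments run in triplicate. Cisplatin served as reference.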

[5] = target: NAD(P)H dehydrogenase [quinone] 1 (Homo sapiens) (UniProt P15559); assay: Inhibition of NQO1 in human C32 cells assessed as effect on Bcl2 expression at 0.5 times of IC50 incubated for 24 hrs by RT-PCR; format: cell-based; procedure, shortened: as §1
[6] = target: NAD(P)H dehydrogenase [quinone] 1 (Homo sapiens) (UniProt P15559); assay: Inhibition of NQO1 in human C32 cells assessed as increase in TP53 expression at 0.5 times of IC50 incubated for 24 hrs by RT-PCR; format: cell-based; procedure, shortened: as §1
[7] = target: NAD(P)H dehydrogenase [quinone] 1 (Homo sapiens) (UniProt P15559); assay: Inhibition of NQO1 in human A549 cells assessed as increase in TP53 expression at 0.5 times of IC50 incubated for 24 hrs by RT-PCR; format: cell-based; procedure, shortened: as §1
[8] = tested on: MCF7; assay: Antiproliferative activity against human MCF7 cells assessed as reduction in cell viability incubated for 72 hrs by WST1 assay; format: functional, cell-based; details: Homo sapiens, MCF7, 72 h; read-out: IC50; procedure, shortened: as §2
[9] = tested on: C32; assay: Antiproliferative activity against human C32 cells assessed as reduction in cell viability incubated for 72 hrs by WST1 assay; format: functional, cell-based; details: Homo sapiens, C32, 72 h; read-out: IC50; procedure, shortened: as §2
[10] = target: NAD(P)H dehydrogenase [quinone] 1 (Homo sapiens) (UniProt P15559); assay: Inhibition of NQO1 in human MCF7 cells assessed as decrease in histone H3 expression at 0.5 times of IC50 incubated for 24 hrs by RT-PCR; format: cell-based; procedure, shortened: as §1
[11] = target: NAD(P)H dehydrogenase [quinone] 1 (Homo sapiens) (UniProt P15559); assay: Inhibition of NQO1 in human A549 cells assessed as effect on Bcl2 expression at 0.5 times of IC50 incubated for 24 hrs by RT-PCR; format: cell-based; procedure, shortened: as §1
[12] = target: NAD(P)H dehydrogenase [quinone] 1 (Homo sapiens) (UniProt P15559); assay: Inhibition of NQO1 in human A549 cells assessed as increase in CDKN1A expression at 0.5 times of IC50 incubated for 24 hrs by RT-PCR; format: cell-based; procedure, shortened: as §1
[13] = tested on: T47D; assay: Antiproliferative activity against human T47D cells assessed as reduction in cell viability incubated for 72 hrs by WST1 assay; format: functional, cell-based; details: Homo sapiens, T47D, 72 h; read-out: IC50
[14] = tested on: SNB-19; assay: Antiproliferative activity against human SNB19 cells assessed as reduction in cell viability incubated for 72 hrs by WST1 assay; format: functional, cell-based
[15] = tested on: COLO-829; assay: Antiproliferative activity against human COLO829 cells assessed as reduction in cell viability incubated for 72 hrs by WST1 assay; format: functional, cell-based; details: Homo sapiens, COLO-829, 72 h; read-out: IC50
[16] = tested on: MCF7; assay: Induction of apoptosis in human MCF7 cells assessed as increase in BAX/Bcl2 expression at 0.5 times of IC50 incubated for 24 hrs by RT-PCR; format: functional, cell-based; procedure, shortened: as §1
[17] = target: NAD(P)H dehydrogenase [quinone] 1 (Homo sapiens) (UniProt P15559); assay: Inhibition of NQO1 in human MCF7 cells assessed as increase in BAX expression at 0.5 times of IC50 incubated for 24 hrs by RT-PCR; format: cell-based; procedure, shortened: as §1
[18] = target: NAD(P)H dehydrogenase [quinone] 1 (Homo sapiens) (UniProt P15559); assay: Inhibition of NQO1 in human C32 cells assessed as increase in BAX expression at 0.5 times of IC50 incubated for 24 hrs by RT-PCR; format: cell-based; procedure, shortened: as §1
[19] = target: NAD(P)H dehydrogenase [quinone] 1 (Homo sapiens) (UniProt P15559); assay: Inhibition of NQO1 in human C32 cells assessed as increase in CDKN1A expression at 0.5 times of IC50 incubated for 24 hrs by RT-PCR; format: cell-based; procedure, shortened: as §1
[20] = target: NAD(P)H dehydrogenase [quinone] 1 (Homo sapiens) (UniProt P15559); assay: Inhibition of NQO1 in human MCF7 cells assessed as effect on Bcl2 expression at 0.5 times of IC50 incubated for 24 hrs by RT-PCR; format: cell-based; procedure, shortened: as §1
[21] = target: NAD(P)H dehydrogenase [quinone] 1 (Homo sapiens) (UniProt P15559); assay: Inhibition of NQO1 in human A549 cells assessed as increase in BAX expression at 0.5 times of IC50 incubated for 24 hrs by RT-PCR; format: cell-based; procedure, shortened: as §1
[22] = target: NAD(P)H dehydrogenase [quinone] 1 (Homo sapiens) (UniProt P15559); assay: Inhibition of NQO1 in human MCF7 cells assessed as increase in TP53 expression at 0.5 times of IC50 incubated for 24 hrs by RT-PCR; format: cell-based; procedure, shortened: as §1
[23] = tested on: MDA-MB-231; assay: Antiproliferative activity against human MDA-MB-231 cells assessed as reduction in cell viability incubated for 72 hrs by WST1 assay; format: functional, cell-based
[24] = tested on: A549; assay: Induction of apoptosis in human A549 cells assessed as increase in BAX/Bcl2 expression at 0.5 times of IC50 incubated for 24 hrs by RT-PCR; format: functional, cell-based; procedure, shortened: as §1
[25] = target: NAD(P)H dehydrogenase [quinone] 1 (Homo sapiens) (UniProt P15559); assay: Inhibition of NQO1 in human C32 cells assessed as decrease in histone H3 expression at 0.5 times of IC50 incubated for 24 hrs by RT-PCR; format: cell-based; procedure, shortened: as §1
[26] = target: NAD(P)H dehydrogenase [quinone] 1 (Homo sapiens) (UniProt P15559); assay: Inhibition of NQO1 in human C32 cells assessed as decrease in Bcl2 expression at 0.5 times of IC50 incubated for 24 hrs by RT-PCR; format: cell-based; procedure, shortened: as §1
[27] = target: NAD(P)H dehydrogenase [quinone] 1 (Homo sapiens) (UniProt P15559); assay: Inhibition of NQO1 in human A549 cells assessed as decrease in Bcl2 expression at 0.5 times of IC50 incubated for 24 hrs by RT-PCR; format: cell-based; procedure, shortened: as §1
[28] = Homo sapiens, SNB-19, 72 h, read-out: IC50
[29] = Homo sapiens, MDA-MB-231, 72 h, read-out: IC50

Chain of NAD(P)H dehydrogenase [quinone] 1 (Homo sapiens) (P15559 whole entry): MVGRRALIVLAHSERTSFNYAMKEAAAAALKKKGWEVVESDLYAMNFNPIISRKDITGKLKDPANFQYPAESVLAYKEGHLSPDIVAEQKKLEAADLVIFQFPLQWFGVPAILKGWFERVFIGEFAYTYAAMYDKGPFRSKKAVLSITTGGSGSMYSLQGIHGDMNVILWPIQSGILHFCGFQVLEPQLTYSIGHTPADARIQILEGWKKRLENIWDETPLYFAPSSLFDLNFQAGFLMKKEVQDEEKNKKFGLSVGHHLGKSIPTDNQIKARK

**Q.** What does the source list for C=C(C)[C@@H]1CC[C@]2(COC(C)=O)CC[C@]3(C)[C@H](CC[C@@H]4[C@@]5(C)CC[C@H](OC6=C(Cl)C(=O)c7ccccc7C6=O)C(C)(C)[C@@H]5CC[C@]43C)[C@@H]12?
**A.** Activity [1]: Active; Ratio [2]: 4 - 5; Activity [3]: Active; IC50 [4]: 0.77 µM; Activity [5]: inactive; Activity [6]: Active; Activity [7]: Active; IC50 [8]: 8.72 µM; IC50 [9]: 1.72 µM; Activity [10]: Active; Activity [11]: inactive; Activity [12]: Active; IC50 [13]: 12.3 µM; IC50 [14, 28]: 7.54 µM; IC50 [15]: 0.13 µM; Activity [16]: Active; Activity [17]: Active; Activity [18]: Active; Activity [19]: Active; Activity [20]: inactive; Activity [21]: Active; Activity [22]: Active; IC50 ([23]; mda-mb-231): Not Active; Activity [24]: Active; Activity [25]: Active

**Q.** How did the Activity [1] turn out when C=C(C)[C@@H]1CC[C@]2(COC(C)=O)CC[C@]3(C)[C@H](CC[C@@H]4[C@@]5(C)CC[C@H](OC6=C(Cl)C(=O)c7ccc(C)nc7C6=O)C(C)(C)[C@@H]5CC[C@]43C)[C@@H]12 was run?
**A.** Active

**Q.** What about the Ratio [2] of the same molecule?
**A.** 4 - 5

**Q.** What about the Activity [3] of the same molecule?
**A.** Active

**Q.** What about the IC50 [4] of the same molecule?
**A.** 0.59 µM

**Q.** And the Activity [6]?
**A.** Active

**Q.** And the Activity [7]?
**A.** Active

**Q.** What about the IC50 [8] of the same molecule?
**A.** 1.58 µM

**Q.** And the IC50 [9]?
**A.** 6.52 µM

**Q.** And the Activity [10]?
**A.** Active

**Q.** And the Activity [12]?
**A.** Active

**Q.** And the IC50 [13]?
**A.** 11.3 µM

**Q.** What about the IC50 ([14]; snb-19) of the same molecule?
**A.** Not Active

**Q.** And the Activity [26]?
**A.** Active

**Q.** And the IC50 [15]?
**A.** 4.68 µM

**Q.** And the Activity [16]?
**A.** Active

**Q.** And the Activity [17]?
**A.** Active

**Q.** And the Activity [18]?
**A.** Active

**Q.** What about the Activity [19] of the same molecule?
**A.** Active

**Q.** What about the Activity [20] of the same molecule?
**A.** inactive

**Q.** What about the Activity [21] of the same molecule?
**A.** Active

**Q.** And the Activity [27]?
**A.** Active

**Q.** And the Activity [22]?
**A.** Active

**Q.** What about the IC50 [23, 29] of the same molecule?
**A.** 0.9 µM

**Q.** What about the Activity [24] of the same molecule?
**A.** Active

**Q.** What about the Activity [25] of the same molecule?
**A.** Active

**Q.** What does the source list for C#CC(=O)OC[C@]12CC[C@@H](C(=C)C)[C@@H]1[C@H]1CC[C@@H]3[C@@]4(C)CC[C@H](OC5=C(Cl)C(=O)c6cccnc6C5=O)C(C)(C)[C@@H]4CC[C@@]3(C)[C@]1(C)CC2?
**A.** Activity [1]: Active; Ratio [2]: 4 - 5; Activity [3]: Active; IC50 [4]: 0.45 µM; Activity [5]: inactive; Activity [6]: Active; Activity [7]: Active; IC50 [8]: 14.2 µM; IC50 [9]: 1.27 µM; Activity [10]: Active; Activity [11]: inactive; Activity [12]: Active; IC50 [13]: 99.4 µM; IC50 [14, 28]: 42 µM; IC50 [15]: 6.67 µM; Activity [16]: Active; Activity [17]: Active; Activity [18]: Active; Activity [19]: Active; Activity [20]: inactive; Activity [21]: Active; Activity [22]: Active; IC50 [23, 29]: 2.43 µM; Activity [24]: Active; Activity [25]: Active
